“Also recorded” adds a separate entry of the source. Bounds are passed on as bounds.

Series [1] can be described thus: ABTS radical scavenging assay. The class given is biochemical. The settings on record: read-out: ABTS IC50; concentration to scavenge 50% of radicals, mean ± SD. The essentials:
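ABTS radical cation generated by reacting ABTS with potassium persulfate, then diluted to an absorbance of about 0.700 at 732 nm. Test compound at several concentrations was mixed with the ABTS⁺ solution and the fall in absorbance recorded. Percent scavenging was calculated against a solvent control, with ascorbic acid as reference antioxidant. Three independent experiments in triplicate, mean ± SD.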

For series [2], the system named is HT-29 (human colorectal adenocarcinoma). The series is described as follows: SRB cytotoxicity assay, HT-29 cells. The class given is cell-based. The settings on record: for IC50: Homo sapiens, HT-29, 72 h, read-out: IC50 HT-29; for Selectivity index (SI) HT-29: IC50 in GES-1 / IC50 in HT-29. Summed up:
(§1)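 Cells plated at 3 × 10³ per well and left 24 h to attach at 37 °C, 5% CO₂. Test compound at 0–100 µM from ethanol stocks (1% final ethanol) for 72 h. Fixation in TCA (10% final), staining with 0.1% SRB, dye solubilized in 10 mM Tris, A540. Viability relative to 1% ethanol vehicle. IC50 from a four-parameter logistic fit with 95% CI; triplicate, three independent runs, mean ± SD. SI = IC50 in GES-1 divided by IC50 in the cancer line.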
A general note: Sulforhodamine B stains cellular protein and so reports cell mass.

A further series relates to human erythrocytes. Briefly: Hemolysis assay. In kind it is cell-based. The note with it: for Hemolysis, result in words: 10–300 µg/mL; for Hemolysis (%): 30 min, 37 °C. The essentials: (§2)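 Donor blood was collected in EDTA. RBCs were pelleted at 500 × g for 10 min, washed three times in PBS and resuspended in PBS. Cells were exposed to test compound at 10–300 µg/mL for 30 min at 37 °C with gentle agitation, then spun at 1000 × g for 5 min; supernatant hemoglobin was read at 540 nm. Deionized water defined 100% and PBS 0% hemolysis. Triplicate, three independent repeats.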

The nature of the next series: Hemolysis assay. The class given is cell-based, human. The settings on record: human, washed human red blood cells, Hemolysis (%), 30 min, 37 °C. The essentials: as §2
Series [3] has as its system PC-3 (human prostate cancer). Briefly: SRB cytotoxicity assay, PC-3 cells. The class given is cell-based. The note with it: for IC50: Homo sapiens, PC-3, 72 h, read-out: IC50 PC-3; for Selectivity index (SI) PC-3: IC50 in GES-1 / IC50 in PC-3. Summed up:
as §1

Series [4] concerns AGS (human gastric adenocarcinoma). The series is described as follows: SRB cytotoxicity assay, AGS cells. The class given is cell-based. The settings on record: for IC50: Homo sapiens, AGS, 72 h, read-out: IC50 AGS; for Selectivity index (SI) AGS: IC50 in GES-1 / IC50 in AGS. The essentials: as §1
The test system of series [5] is mitochondrial membrane permeability of cancer cell line. Briefly: Mitochondrial membrane permeability by flow cytometry. The class given is cell-based, human. The settings on record: 48 h, Rhodamine 123, flow cytometry.

Turning to `O=C1O[C@H]([C@@H](O)CO)C(O)=C1O` [AA, Ascorbic acid, reference compound], the IC50 in series [1] came to 141 ± 3.5 µM.
As for `CC1(C)C2CC[C@@]1(C)C(=O)/C2=C/c1ccco1` [Compound 4, (1R,3E)-3-[(furan-2-yl)methylidene]-1,7,7-trimethylbicyclo[2.2.1]heptan-2-one], the IC50 in series [2] is above 100 µM. Besides, the “Hemolysis, result in words” value with human erythrocytes was “concentration dependent increase in hemolysis; also recorded: significant hemolysis”. In “Hemolysis assay”, this compound displayed a hemolysis at 30 min, 10 µg/mL of 15.7%; a hemolysis at 30 min, 25 µg/mL of 18.2%; a hemolysis at 30 min, 50 µg/mL of 20.1%; a hemolysis at 30 min, 100 µg/mL of 31.8%. For the same compound, in the series “Hemolysis assay”, the hemolysis at 30 min, 200 µg/mL was found to be 41.5% and the hemolysis at 30 min, 300 µg/mL amounted to 49.7%. For the same compound, the IC50 in series [3] is above 100 µM. The IC50 in series [1] turned out to be 1004 ± 2 µM. Also, in series [4], the IC50 was above 100 µM.
For `CC1(C)C2CC[C@]1(C)C(=O)/C2=C/c1cccs1` [Compound 5, (1S,3E)-1,7,7-trimethyl-3-[(thiophen-2-yl)methylidene]bicyclo[2.2.1]heptan-2-one], in series [2], the IC50 is 87.5 ± 0.5 µM and the “Selectivity index (SI) HT-29” value was 2.1. In addition, in the series “Hemolysis assay”, the hemolysis at 30 min, 10 µg/mL was 0%; the hemolysis at 30 min, 25 µg/mL stood at 0%; the hemolysis at 30 min, 50 µg/mL came to 1.1%; the hemolysis at 30 min, 100 µg/mL stood at 3.11%. In “Hemolysis assay”, the hemolysis at 30 min, 200 µg/mL was determined as 7.4% and the hemolysis at 30 min, 300 µg/mL came out at 13.8%. Also, in series [3], the IC50 came to 63.57 ± 0.6 µM and the “Selectivity index (SI) PC-3” value is given as 3.0. The IC50 in series [1] was 1301 ± 2.4 µM. In addition, the “Effect on mitochondrial membrane potential” value in series [5] is recorded as “loss of the mitochondrial membrane potential”. In addition, in series [4], the IC50 came to 43.2 ± 0.3 µM and the “Selectivity index (SI) AGS” value is on record as 4.2.
Regarding `O=c1[nH]cc(F)c(=O)[nH]1` [Compound 5-FU, 5-fluorouracil, reference compound], in series [2], the IC50 amounted to 2.9 ± 0.7 µM and the “Selectivity index (SI) HT-29” value is on record as 48.3. Moreover, the IC50 in series [3] worked out at 16.4 ± 0.6 µM. In series [4], the IC50 was 56.1 ± 0.5 µM and the “Selectivity index (SI) AGS” value worked out at 2.5.
Take `CC1(C)C2CC[C@@]1(C)C(=O)/C2=C/c1cccs1` [Compound 6, (1R,3E)-1,7,7-trimethyl-3-[(thiophen-2-yl)methylidene]bicyclo[2.2.1]heptan-2-one]: in series [2], the IC50 is above 100 µM. In the series on human erythrocytes, the “Hemolysis, result in words” value is reported as “concentration dependent increase in hemolysis”. In the series “Hemolysis assay”, this compound came in with a hemolysis at 30 min, 10 µg/mL of 6.36%; a hemolysis at 30 min, 25 µg/mL of 7.07%; a hemolysis at 30 min, 50 µg/mL of 16.8%; a hemolysis at 30 min, 100 µg/mL of 21.6%. Moreover, in the series “Hemolysis assay”, the hemolysis at 30 min, 200 µg/mL is 26.7% and the hemolysis at 30 min, 300 µg/mL was 29%. For the same compound, in series [3], the IC50 is above 100 µM. The IC50 in series [1] worked out at 1082 ± 1.7 µM. Further, the IC50 in series [4] was above 100 µM.
For the compound `CC1(C)C2CC[C@]1(C)C(=O)/C2=C/c1ccoc1` [Compound 7, (1S,3E)-3-[(furan-3-yl)methylidene]-1,7,7-trimethylbicyclo[2.2.1]heptan-2-one], the IC50 in series [2] is above 100 µM. Also, in the series “Hemolysis assay”, the hemolysis at 30 min, 10 µg/mL turned out to be 0%; the hemolysis at 30 min, 25 µg/mL is 0%; the hemolysis at 30 min, 50 µg/mL is 0%; the hemolysis at 30 min, 100 µg/mL was 1.81%. In the series “Hemolysis assay”, this compound displayed a hemolysis at 30 min, 200 µg/mL of 3.12% and a hemolysis at 30 min, 300 µg/mL of 5.97%. Besides, in series [3], the IC50 is above 100 µM. The IC50 in series [1] was 1046 ± 3.3 µM. Moreover, the IC50 in series [4] was above 100 µM.
On to `CC1(C)C2CC[C@@]1(C)C(=O)/C2=C/c1ccoc1` [Compound 8, (1R,3E)-3-[(furan-3-yl)methylidene]-1,7,7-trimethylbicyclo[2.2.1]heptan-2-one], for which, in series [2], the IC50 was above 100 µM. Besides, in “Hemolysis assay”, the hemolysis at 30 min, 10 µg/mL is 0%; the hemolysis at 30 min, 25 µg/mL came out at 2.53%; the hemolysis at 30 min, 50 µg/mL was found to be 6.29%; the hemolysis at 30 min, 100 µg/mL is 8.5%. Also, in “Hemolysis assay”, the hemolysis at 30 min, 200 µg/mL is 9.74% and the hemolysis at 30 min, 300 µg/mL was 12.2%. Also, the IC50 in series [3] is above 100 µM. The IC50 in series [1] worked out at 1344 ± 3.4 µM. The IC50 in series [4] was above 100 µM.
With `CC1(C)C2CC[C@]1(C)C(=O)/C2=C/c1cc2ccccc2o1` [Compound 9, (1S,3E)-3-[(1-benzofuran-2-yl)methylidene]-1,7,7-trimethylbicyclo[2.2.1]heptan-2-one], in series [2], the IC50 is 76.3 ± 0.2 µM and the “Selectivity index (SI) HT-29” value is 3.0. Moreover, in the series “Hemolysis assay”, the hemolysis at 30 min, 10 µg/mL amounted to 2.01%; the hemolysis at 30 min, 25 µg/mL came to 3.31%; the hemolysis at 30 min, 50 µg/mL is 6.36%; the hemolysis at 30 min, 100 µg/mL was 8.05%. In “Hemolysis assay”, this compound registered a hemolysis at 30 min, 200 µg/mL of 12.9% and a hemolysis at 30 min, 300 µg/mL of 13.4%. Besides, in series [3], the IC50 was determined as 97 ± 0.2 µM and the “Selectivity index (SI) PC-3” value was determined as 2.3. In addition, the IC50 in series [1] turned out to be 954.7 ± 2.7 µM. The “Effect on mitochondrial membrane potential” value in series [5] is recorded as “loss of the mitochondrial membrane potential”. Further, in series [4], the IC50 amounted to 31.8 ± 0.4 µM and the “Selectivity index (SI) AGS” value was determined as 7.0.
For `CC1(C)C2CC[C@@]1(C)C(=O)/C2=C/c1cc2ccccc2o1` [Compound 10, (1R,3E)-3-[(1-benzofuran-2-yl)methylidene]-1,7,7-trimethylbicyclo[2.2.1]heptan-2-one], the IC50 in series [2] is above 100 µM. In addition, in “Hemolysis assay”, the hemolysis at 30 min, 10 µg/mL amounted to 0%; the hemolysis at 30 min, 25 µg/mL was 0.38%; the hemolysis at 30 min, 50 µg/mL was found to be 3.12%; the hemolysis at 30 min, 100 µg/mL is 5.84%. In the series “Hemolysis assay”, this compound showed a hemolysis at 30 min, 200 µg/mL of 6.16% and a hemolysis at 30 min, 300 µg/mL of 8.05%. In addition, the IC50 in series [3] was above 100 µM. The IC50 in series [1] was found to be 1146 ± 3.7 µM. The IC50 in series [4] was above 100 µM.
Take `CC1(C)C2CC[C@]1(C)C(=O)/C2=C/c1ccsc1` [Compound 11, (1S,3E)-1,7,7-trimethyl-3-[(thiophen-3-yl)methylidene]bicyclo[2.2.1]heptan-2-one]: in “Hemolysis assay”, the hemolysis at 30 min, 10 µg/mL came to 0%; the hemolysis at 30 min, 25 µg/mL came to 0.77%; the hemolysis at 30 min, 50 µg/mL worked out at 5.25%; the hemolysis at 30 min, 100 µg/mL worked out at 7.2%. In addition, in “Hemolysis assay”, the hemolysis at 30 min, 200 µg/mL is 11.2% and the hemolysis at 30 min, 300 µg/mL worked out at 13.2%. Further, the half-maximal inhibitory concentration (IC50) in series [1] was determined as 1396 ± 3.8 µM.
Consider `CC1(C)C2CC[C@@]1(C)C(=O)/C2=C/c1ccsc1` [Compound 12, (1R,3E)-1,7,7-trimethyl-3-[(thiophen-3-yl)methylidene]bicyclo[2.2.1]heptan-2-one], for which the “Hemolysis, result in words” value with human erythrocytes was “concentration dependent increase in hemolysis”. In “Hemolysis assay”, this compound had a hemolysis at 30 min, 10 µg/mL of 5.9%; a hemolysis at 30 min, 25 µg/mL of 6.81%; a hemolysis at 30 min, 50 µg/mL of 7.92%; a hemolysis at 30 min, 100 µg/mL of 9.41%. In the series “Hemolysis assay”, this compound registered a hemolysis at 30 min, 200 µg/mL of 10.2% and a hemolysis at 30 min, 300 µg/mL of 12.5%. Further, the IC50 in series [1] is 1025 ± 3.5 µM.
Regarding `COc1cccc2c1C(=O)c1c(O)c3c(c(O)c1C2=O)C[C@@](O)(C(C)=O)C[C@@H]3O[C@H]1C[C@H](N)[C@H](O)[C@H](C)O1` [Daunorubicin, reference compound], in series [2], the IC50 is 15.1 ± 0.5 µM and the “Selectivity index (SI) HT-29” value was found to be 23.3. Moreover, in series [3], the IC50 was determined as 10.4 ± 0.4 µM and the “Selectivity index (SI) PC-3” value was found to be 33.9. For the same compound, in series [4], the IC50 worked out at 13 ± 0.3 µM and the “Selectivity index (SI) AGS” value was 27.1.
“Triton X-100 [Triton X-100 1%, reference compound]”: the “Hemolysis (%)” value in the series with human erythrocytes (10 µg/mL), with human erythrocytes (25 µg/mL), in the series on human erythrocytes (50 µg/mL), in the series with human erythrocytes (100 µg/mL), in the series with human erythrocytes (200 µg/mL) and in the series with human erythrocytes (300 µg/mL) was 100% throughout.

Broadly, the IC50 is the concentration needed to halve the response being measured.
